# High-throughput results (PubChem BioAssay)
# CXCR6 inh: blocks human CXCR6 beta-arrestin recruitment; O00574; CHO-K1 PathHunter CXCR6 beta-arrestin, luminescence; inhibition, % at 20 µM; actives 0.36% (n = 360,000); AID 602244; in the data active = inhibition above about 34%, passing the limit was not always enough;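 also: antagonist mode with CXCL16 agonist at 10 nM final; 0% = 10 nM CXCL16 with DMSO and 100% = unstimulated wells without agonist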
# APJ ag: activates the human apelin receptor APJ; actives 0.11% (n = 330,000); activation, % at 20 µM; CHO-K1 APJ PathHunter beta-arrestin, luminescence; 0% DMSO wells, 100% apelin;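 active = activation more than six SD over the plate average, tested at 20 µM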;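 also: 0% = DMSO alone and 100% = apelin-13 at 10 nM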
#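 assay system = CHO-K1 APJ beta-arrestin complementation cell line | input = cell density 1000 per well | dosing = compound 20 µM once, DMSO 1% | timing = compound 90 min 25 °C, reagent 1 h | measured by = luminescence from split beta-galactosidase complementation, Galacton Star/Emerald II substrate | read-out basis = APJ agonist activity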
# m5-HT2A agonist: activates the mouse 5-HT2A serotonin receptor; CHO-K1 mHTR2A beta-arrestin complementation, luminescence; percent of 30 µM serotonin response; activation, % at 7.6 µM; actives 0.66% (n = 360,000);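 active = activation above a run cutoff, the mean activation of all tested compounds plus 3 SD, cut at about 14% in these data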;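 also: 0% = plate median of compound wells and 100% = 30 µM serotonin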
# EBI2 block: antagonists of human EBI2 receptor; AID 651636; EBI2 beta-arrestin recruitment, luminescence, 7a,25-OHC stimulated; actives 0.81% (n = 360,000); P32249; inhibition, % at 5 µM; in the data active = inhibition above about 38%;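 also: enzyme fragment complementation signal reports receptor beta-arrestin coupling in cells; 0% = agonist plus DMSO wells and 100% = wells without agonist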
# APJ antagonist: antagonists of human APJ apelin receptor; actives 0.32% (n = 330,000); inhibition, % at 20 µM; P35414; CHO-K1 APJ beta-arrestin complementation, luminescence; AID 2521;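 active = inhibition above about 40% at 20 µM, limit read from the data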;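 also: cells challenged with 10 nM apelin-13 agonist together with compound; plate controls were apelin-13 plus DMSO wells for no effect and DMSO wells lacking apelin-13 for full effect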
# CCR6 antag: antagonists of human CCR6 receptor; CHO-K1 CCR6 PathHunter beta-arrestin, luminescence, CCL20-stimulated; P51684; inhibition, % at 20 µM; actives 0.49% (n = 340,000);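 active = compounds whose inhibition of the agonist-driven luminescence signal at 20 µM reaches about 50%, limit read from the data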;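 also: cells stimulated with CCL20 at 14 nM final; plate controls were DMSO with CCL20 for no effect and DMSO without agonist for full effect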
# MOR ag counter: activates human mu opioid receptor in HTR2A counterscreen; shares compounds with m5-HT2A agonist; U2OS OPRM1 beta-arrestin PathHunter, luminescence; DMSO 0%, DAMGO 9.3 µM 100%; activation, % at 9.3 µM; actives 5.3% (n = 2,300);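 active = mean activation above the mean of DMSO-only wells plus 3 SD, cut at about 0.5% in these data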
# Target sequence (P35372 whole entry, looked up): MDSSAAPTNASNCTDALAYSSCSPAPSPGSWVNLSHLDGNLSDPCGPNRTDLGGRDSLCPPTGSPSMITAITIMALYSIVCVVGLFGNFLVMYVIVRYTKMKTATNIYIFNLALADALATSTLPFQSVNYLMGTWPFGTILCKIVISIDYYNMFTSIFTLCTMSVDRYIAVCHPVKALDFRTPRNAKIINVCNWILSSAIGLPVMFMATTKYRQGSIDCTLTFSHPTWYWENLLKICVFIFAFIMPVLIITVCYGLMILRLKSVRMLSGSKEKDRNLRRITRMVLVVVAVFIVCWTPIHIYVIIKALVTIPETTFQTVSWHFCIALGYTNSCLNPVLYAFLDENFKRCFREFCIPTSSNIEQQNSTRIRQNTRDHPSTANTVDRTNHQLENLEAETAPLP
# m5-HT2A ag conf: confirmation of mouse HTR2A serotonin receptor agonists | shares compounds with m5-HT2A agonist | actives 19% (n = 2,300) | CHO-K1 PathHunter beta-arrestin recruitment, luminescence; DMSO 0%, 30 µM serotonin 100% | activation, % at 7.6 µM;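 active = mean activation across triplicates above the hit threshold derived in the original primary screen, cut at about 15% in these data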
# * marks the source's active call; other numbers are inactive results; . = not tested or not shown. A selection: hits, their analogues and other compounds. The true share with any hit is near 2.1%.
SMILES,CXCR6 inh,APJ ag,m5-HT2A agonist,EBI2 block,APJ antagonist,CCR6 antag,MOR ag counter,m5-HT2A ag conf
CSc1cccc(NP2(=O)OCC(C)([N+](=O)[O-])CO2)c1 (stereo unspecified),-6,.,-2,-5,.,3,.,.
Cc1nn(Cc2ccccc2)c(C)c1C(=O)NCc1ccccc1F,0,-2,-4,2,4,2,.,.
CCOc1ccc(N2C(=O)/C(=C/c3ccco3)C(=O)NC2=S)cc1,58*,0,1,-7,10,79*,.,.
FC(F)(F)Oc1ccc(NC2=NCCCS2)cc1,3,-2,15*,4,2,13,-1,-1
O=C(Cc1ccccc1)N1CCN(Cc2cccc(Br)c2)CC1,-4,-4,7,0,0,11,.,.
C[n+]1ccc(-c2cc[n+](C)cc2)cc1,-12,.,5,-10,.,-10,.,.
Cc1cccc(CNCCc2c[nH]c3ccccc23)c1,-6,-4,33*,6,18,-7,0,15*
O=C(COc1ccccc1)N1CCN(Cc2c[nH]c3ccccc23)CC1,-9,1,16*,10,-12,8,0,7
O=c1[nH]c(=S)[nH]c(O)c1N=Nc1ccc(OC(F)F)cc1,5,-3,3,-3,21,29,.,.
S=C=Nc1cccc(C2(N3CCCCC3)CCCCC2)c1,21,-6,24*,-6,22,41,.,0
O=C(C(Cc1ccccc1)NS(=O)(=O)c1ccc(F)cc1)N1CCC2(CC1)OCCO2 (stereo unspecified),-4,-2,17*,10,13,-17,-1,1
CN(C)c1ccc(/C=C/C=C/c2sc3ccccc3[n+]2C)cc1,20,-3,-2,0,2,32,.,.
O=C(COc1ccc(S(=O)(=O)N2CCOCC2)cc1)N1CCN(Cc2ccc3c(c2)OCO3)CC1,-6,1,2,-20,-15,7,.,.
Fc1ccc(CNCCc2ccc3c(c2)OCO3)cc1,6,-3,4,16,20,-8,.,.
Cc1ccccc1CN1CCN(C(=O)Cc2ccccc2)CC1,4,1,17*,6,4,13,-1,1
COc1cccc(CN2CCN(C(=O)Cc3ccccc3OC)CC2)c1,-10,-2,19*,4,-7,13,0,10
c1ccc(C2N3CCCN23)cc1 (stereo unspecified),-5,4,0,7,-8,4,.,.
CCOC(=O)C(NC(=O)C(Cc1ccc(N(CCCl)CCCl)cc1)NC(C)=O)C(C)C (stereo unspecified),2,-2,-1,-8,2,4,.,.
COc1ccc(-n2nnnc2C(CCSC)N2CCC(n3c(=O)[nH]c4ccccc43)CC2)cc1 (stereo unspecified),2,.,4,-23,.,.,.,.
CNCCc1c[nH]c2ccccc12,1,-5,32*,0,-3,-10,-1,16*
Fc1ccc(CCNCc2cccc(Cl)c2)cc1,-6,-4,24*,-5,18,11,0,7
CN1C2CCC1/C(=C/c1ccccn1)C(=O)/C2=C\c1ccccn1,38*,.,0,30,.,49,.,.
CCn1ccnc1CN1CCCC(C(=O)c2cc(Cl)ccc2OC)C1 (stereo unspecified),-5,-2,-3,-12,10,13,.,.
CN1CCC2(CC1)N=C(c1ccc(F)cc1)C(=S)N2,-8,-1,8,-9,-10,11,.,.
c1ccc(CNCCc2c[nH]c3ccccc23)cc1,-7,0,41*,2,16,1,-1,20*
COC(=O)C1=C(c2ccccc2OCc2ccccc2)C[C@@H]2CC[C@H]1N2C(=O)NCCOc1ccccc1,24,0,-5,19,-11,15,.,.
